Cneo AK release: Cryptococcus neoformans cell lysis inducers, primary screen, AK release luminescence, single concentration. C. neoformans lysis, adenylate kinase release luminescence, 4 h; normalised: neutral wells 0, clomiphene wells 100. lysis activity, % at 15 µM. 0.2% of 360,000 active;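 active means mean lysis activity across replicates of at least 80%, whatever share of replicates individually reach that level; inactive means mean lysis activity below 80%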
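Assay system: Cryptococcus neoformans yeast cells / Dosing: single-point compound dose / Timing: 4 h at 37 °C static, read 1 h later / Measured by: luminescence of released adenylate kinase using an AK detection reagent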
FGF22 binding: binders of human FGF22 protein, primary screen, FGF22 synaptogenesis inhibitor project, biophysical, thermal shift, single point; recombinant FGF22 thermal shift, SYPRO orange fluorescence; percent of sucrose octasulfate shift, DMSO zero; AID 651658, 2012; Fibroblast growth factor 22 (Homo sapiens), Q9HCT0; activity (Tm shift, normalised), % at 9.99 µM; 1.5% of 340,000 active;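 active means mean Tm shift, scaled 0 neutral to 100 positive control, at about 1.3% or above, every replicate too, limit read from the data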
Target sequence (Q9HCT0 whole entry, looked up): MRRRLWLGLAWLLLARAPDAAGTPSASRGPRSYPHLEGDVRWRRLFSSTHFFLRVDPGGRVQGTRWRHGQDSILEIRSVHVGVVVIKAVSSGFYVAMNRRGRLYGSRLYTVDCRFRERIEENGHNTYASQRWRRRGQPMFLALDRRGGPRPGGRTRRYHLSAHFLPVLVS
rRNA inh HTS: reduced GFP signal of wild-type E. coli, primary screen, bacterial rRNA inhibitor project, GFP/RFP fluorescence, OD600, single point | E. coli WT GFP vs humanized-ribosome RFP mutants, 24 h; hits give low values; DMSO median 0, no signal -100 | GFP signal change (wild-type ribosome), % (no concentration beside the values) | 1.6% of 350,000 active;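 active means significant combined selectivity score with lowered wild-type GFP, culture density cut under 30%, mutant RFP and density less affected; inactive means any of these conditions unmet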
Vif inh: HIV Vif self-association inhibitors, primary screen, imaging, HEK293T, single point. HEK293T cells, Vif self-association by quenched fluorescence, 24 h. inhibition, % at 7.49 µM. 0.35% of 340,000 active; in the data active means inhibition above about 50%, passing the limit was not always enough
PglD DTNB: C. jejuni PglD acetyltransferase inhibitors, primary screen, biochemical, DTNB colorimetric, single point; UDP-N-acetylbacillosamine N-acetyltransferase PglD (Campylobacter jejuni); purified PglD enzyme, DTNB colorimetric CoA detection; inhibition, % at 12.5 µM; 0.098% of 360,000 active; AID 602405, 2012; in the data active means inhibition above about 16%, passing the limit was not always enough
PGC1a acetyl inh: inhibitors of PGC1a acetylation signal, primary screen, cell-based, U2OS, AlphaScreen, inhibitor mode; AlphaScreen anti-acetyl-lysine; with virally co-expressed GCN5 acetyltransferase; inhibition, % at 15.6 µM; 0.17% of 350,000 active; AID 651687, 2012;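 active means every replicate shows inhibition of at least 40%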
Of the large screens only hits and unclear results are named; the others gave an inactive call; ! = not confirmed by another sample. This is a sample that favours compounds with a hit; in the whole collection about 2.9% have one here.

CC(=O)N1CC2(C1)[C@H](c1ccc(-c3ccccc3C)cc1)[C@@H](CO)N2C(=O)CC1CC1	none (no result: Cneo AK release, Vif inh, PglD DTNB)
Cc1ccccc1/C=C/C(=O)N1CCOCC1	FGF22 binding 43
COc1ccc(NC(=O)O[C@H](c2ccc(OCCO)cc2)[C@@H](C)CCO)cc1	none (no result: rRNA inh HTS, Vif inh)
C[C@H](CO)N1C[C@H](C)[C@H](CN(C)C(=O)CCC(F)(F)F)OCCCC[C@H](C)Oc2ccc(NC(=O)CCCN(C)C)cc2C1=O	none (no result: Vif inh)
O=C(c1ccc(Br)cc1)c1cc([N+](=O)[O-])ccc1N1CCCCC1	Vif inh 63 (no result: FGF22 binding, rRNA inh HTS)
Cc1cc(C(=O)N/N=C/c2ccc[nH]2)n[nH]1	FGF22 binding 43 (no result: Cneo AK release, PglD DTNB, PGC1a acetyl inh)
C/C=C/c1ccc([C@H]2[C@@H](CO)N[C@@H]2CNC(=O)CC2CC2)cc1	none (no result: FGF22 binding, Vif inh)
O=C(NCc1ccccc1)NCc1cccs1	FGF22 binding 43 (no result: Cneo AK release, PglD DTNB)
O=C(CN1CCOCC1)N[C@@H]1CC[C@H](CCNC(=O)Nc2cc(F)ccc2F)O[C@@H]1CO	none (no result: Vif inh)
CC(C)NC(=O)N[C@H]1CC[C@@H](CCNC(=O)C2CC2)O[C@@H]1CO	Cneo AK release 93 (no result: Vif inh)
Cc1ccc(S(=O)(=O)N2[C@@H](c3ccc(Cl)cc3)C(C(=O)O)=CC[C@H]2c2cccc(C)c2)cc1	rRNA inh HTS -22 (no result: PGC1a acetyl inh)
O=C(CNC(=O)c1ccco1)N/N=C/c1c[nH]c2ccccc12	none
Cn1nnnc1SCC(=O)N(C1CCCCC1)C1CCCCC1	none (no result: FGF22 binding, rRNA inh HTS, Vif inh)
CC=Cc1ccc2n(c1=O)C[C@H]1[C@H](CO)[C@@H](C(=O)NCc3ccccn3)[C@@H]2N1CCC (mixture of isomers)	none (no result: Vif inh)
COc1ccc(-c2csc(Nc3ccc(C)cn3)n2)cc1	FGF22 binding 61 (no result: Cneo AK release, PglD DTNB)
Cc1c(NC(=O)CN2CCC(C(N)=O)CC2)cccc1[N+](=O)[O-]	FGF22 binding 43 (no result: Cneo AK release, PglD DTNB, PGC1a acetyl inh)
CC(C)CCNC(=O)NC(=O)COC(=O)CCN=C1NS(=O)(=O)c2ccccc21	FGF22 binding 44
Cc1cc(Cl)ccc1NC(=S)NCc1ccc(F)cc1	Cneo AK release 92.8
Cc1ccc(Nc2nc(=O)c3cccnc3s2)c(Br)c1	rRNA inh HTS -21.7
Cc1onc(-c2ccccc2)c1C(=O)Nc1ccc(Cl)cn1	none
C/C=C/c1ccc2c(c1)O[C@H](CN(C)C(=O)Nc1cccc(F)c1)[C@H](C)CN([C@H](C)CO)S2(=O)=O	none (no result: Vif inh)
CCCNC(=O)N1C[C@H]2[C@@H](c3ccccc31)[C@@H](CO)N2C(=O)c1ccncc1	none (no result: Vif inh)
[O-]/[N+](=C\c1ccccc1)[C@@H]1CCCC[C@@H]1/[N+]([O-])=C/c1ccccc1	none (no result: FGF22 binding, rRNA inh HTS)
C/C=C/c1ccc2c(c1)O[C@@H](CN(C)C(=O)CC)[C@H](C)CN([C@@H](C)CO)S2(=O)=O	none (no result: Vif inh)
CC(=O)C1=C(C)NC(SCC(=O)c2ccc(Cl)c(Cl)c2)=C(C#N)C1c1ccco1 (stereo not given)	Vif inh 82
C[C@@H]1CCCCO[C@@H](CN(C)C(=O)Nc2cccc3ccccc23)[C@@H](C)CN([C@@H](C)CO)C(=O)c2cc(NC(=O)Nc3ccc(C(F)(F)F)cc3)ccc2O1	none (no result: Cneo AK release, Vif inh, PglD DTNB)
OCCC1CN(Cc2ccc3ncccc3c2)CCN1Cc1ccccc1 (stereo not given)	none (no result: Cneo AK release, PglD DTNB)
COc1ccc(NC(=O)Nc2ccc3c(c2)C(=O)N([C@H](C)CO)C[C@@H](C)[C@@H](CN(C)Cc2ccc4c(c2)OCO4)OCCCC[C@H](C)O3)cc1	rRNA inh HTS -33.9! (no result: Vif inh)
Cc1cc(SCc2ccc(Cl)cc2Cl)nc(=O)[nH]1	rRNA inh HTS -30.7
O=C(C[C@H]1CC[C@H](NC(=O)Nc2cc(F)ccc2F)[C@@H](CO)O1)NCc1ccc2c(c1)OCO2	none (no result: Vif inh)
O=C1N[C@@H](c2ccccc2)COCc2cn(nn2)CC[C@@H](Cc2ccc(C(F)(F)F)cc2)C(=O)N[C@@H](c2ccccc2)COCc2cn(nn2)CC[C@H]1Cc1ccc(C(F)(F)F)cc1	none (no result: Cneo AK release, FGF22 binding, Vif inh, PglD DTNB, PGC1a acetyl inh)
O=C(c1ccccc1)c1ccccc1N1C(=O)C=CC1=O	none (no result: Cneo AK release, FGF22 binding, PglD DTNB)
COc1cccc(NC(=O)COC(=O)C2CCN(S(=O)(=O)c3cccs3)CC2)c1	FGF22 binding 43.4 (no result: rRNA inh HTS, Vif inh)
c1ccc(Sc2ccccn2)cc1	PGC1a acetyl inh 76 (no result: rRNA inh HTS)
CNC(=O)c1ccsc1NC(=O)CCS(=O)(=O)c1ccccc1	FGF22 binding 43.2 (no result: Cneo AK release, PglD DTNB, PGC1a acetyl inh)
Nc1ncnc2c1ncn2C1OC(CO)C2OC21 (stereo not given)	none (no result: Cneo AK release, PglD DTNB, PGC1a acetyl inh)
O=C(C[C@H]1C[C@@H]2c3cc(NC(=O)C4CCOCC4)ccc3O[C@@H]2[C@H](CO)O1)NCc1cccc(F)c1	none (no result: Vif inh)
O=C(O)c1ccc(S(=O)(=O)NN=Cc2c[nH]c3ccccc23)cc1	none (no result: Cneo AK release, PglD DTNB, PGC1a acetyl inh)
O=C(CSc1nnc2nnc3ccccc3n12)N1CCOCC1	rRNA inh HTS -25 (no result: PGC1a acetyl inh)
C[C@H]1CN([C@@H](C)CO)C(=O)c2cc(NC(=O)Cc3ccccc3)ccc2O[C@H]1CN(C)S(=O)(=O)c1ccc(Cl)cc1	none (no result: Vif inh)
O=C(CCNC(=O)c1ccccc1Cl)Nc1nc2ccccc2[nH]1	none
Cc1cccn2cc(-c3cccc(NC(=O)c4cccs4)c3)nc12	none (no result: Cneo AK release, PglD DTNB)
O=C(Nc1ccc(F)c(F)c1)c1ccc(F)c(S(=O)(=O)N2CCC3(CC2)OCCO3)c1	rRNA inh HTS -27 (no result: Cneo AK release, PglD DTNB)
N#C[C@H]1[C@@H](c2ccccc2-c2ccccc2)[C@@H](CO)N1C(=O)NC1CCCC1	none (no result: Cneo AK release, Vif inh, PglD DTNB)
CN(C)CC#Cc1ccc([C@H]2[C@H](CO)N3CCCCN(C(=O)C4CCCC4)C[C@@H]23)cc1	none (no result: rRNA inh HTS, Vif inh)
Cc1ccc(-n2nnnc2SCC(=O)NC2CCCc3ccccc32)c(C)c1 (stereo not given)	none (no result: Cneo AK release, FGF22 binding, rRNA inh HTS, Vif inh, PglD DTNB)
Cc1ccc(CN2C(=O)c3ccccc3C2C(=O)NCc2cccnc2)cc1 (stereo not given)	none (no result: PglD DTNB)
COc1ccc(-n2c(C)c(C(C)=O)c3cc(OC(C)=O)ccc32)cc1	rRNA inh HTS -24 (no result: FGF22 binding)
CC1Cc2ccccc2N1S(=O)(=O)c1cnc(Cl)c(Br)c1 (stereo not given)	rRNA inh HTS -27
CC(=O)c1cc2c(cc1NC(=O)CN1CCCCCCC1)OCO2	none (no result: FGF22 binding, rRNA inh HTS)
COC(=O)c1ccc(COC(=O)c2ccc(CO)cc2)o1	FGF22 binding 44.0
COc1cc2c(cc1OC)CN(C1CCCN(Cc3cc(Cl)ccc3O)C1)CC2 (stereo not given)	rRNA inh HTS -28.1
Cc1ccc(OCC(=O)Nc2nnc(C3CCCO3)s2)c(Br)c1 (stereo not given)	FGF22 binding 44.0 (no result: Cneo AK release, PglD DTNB, PGC1a acetyl inh)
C[C@H]1CCCCO[C@H](CN(C)S(=O)(=O)c2ccccc2)[C@@H](C)CN([C@@H](C)CO)C(=O)c2cc(NC(=O)Nc3ccc(C(F)(F)F)cc3)ccc2O1	none (no result: Vif inh)
